# Experimental data: ChEMBL document CHEMBL1136733, “Pyrrolopyrazinedione-based inhibitors of human hormone-sensitive lipase” (J Med Chem, 2003)
# What was measured:
# Hormone-sensitive lipase [1] = molecular target: T1, Hormone-sensitive lipase (Homo sapiens, UniProt Q05469); test: Inhibitory activity against human hormone-sensitive lipase (HSL) expressed in the baculovirus was determined by p-nitrophenyl butyrate (PNPB) assay
# T1 sequence (Q05469 whole entry): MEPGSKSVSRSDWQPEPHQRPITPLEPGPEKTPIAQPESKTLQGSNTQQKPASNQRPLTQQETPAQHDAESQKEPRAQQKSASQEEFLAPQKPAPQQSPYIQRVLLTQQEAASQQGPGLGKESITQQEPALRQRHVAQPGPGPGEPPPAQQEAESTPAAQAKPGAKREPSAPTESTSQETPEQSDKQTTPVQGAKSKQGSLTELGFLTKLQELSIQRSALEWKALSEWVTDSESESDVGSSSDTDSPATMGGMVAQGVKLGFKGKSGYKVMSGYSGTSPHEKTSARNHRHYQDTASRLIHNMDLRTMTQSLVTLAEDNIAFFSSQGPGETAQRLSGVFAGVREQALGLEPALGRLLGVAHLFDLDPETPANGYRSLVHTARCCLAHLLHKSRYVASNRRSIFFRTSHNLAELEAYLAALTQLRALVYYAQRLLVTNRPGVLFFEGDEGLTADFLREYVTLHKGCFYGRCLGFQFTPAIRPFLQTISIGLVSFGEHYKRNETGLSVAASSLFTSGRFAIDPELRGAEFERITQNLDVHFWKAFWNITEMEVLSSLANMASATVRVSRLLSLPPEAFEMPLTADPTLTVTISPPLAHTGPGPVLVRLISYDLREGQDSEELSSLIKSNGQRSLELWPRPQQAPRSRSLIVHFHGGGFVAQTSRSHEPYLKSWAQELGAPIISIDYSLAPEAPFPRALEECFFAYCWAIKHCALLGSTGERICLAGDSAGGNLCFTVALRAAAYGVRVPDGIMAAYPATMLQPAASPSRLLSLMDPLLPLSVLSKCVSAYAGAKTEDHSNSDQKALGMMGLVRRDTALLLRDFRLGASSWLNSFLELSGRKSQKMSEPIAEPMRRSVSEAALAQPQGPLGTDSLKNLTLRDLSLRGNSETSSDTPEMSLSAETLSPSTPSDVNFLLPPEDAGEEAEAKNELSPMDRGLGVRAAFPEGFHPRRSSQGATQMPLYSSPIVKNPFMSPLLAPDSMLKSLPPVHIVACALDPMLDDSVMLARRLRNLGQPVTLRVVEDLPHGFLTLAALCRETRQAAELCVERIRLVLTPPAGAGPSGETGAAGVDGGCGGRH
# Procedure, shortened: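 Recombinant human HSL (His-tagged, Sf9/baculovirus, Ni-NTA purified), 10 ng per reaction in 20 mM KPO4 pH 7.4, 1 mM EDTA, 0.1% Triton X-100, 5 mM p-nitrophenyl butyrate, 5% DMSO. Incubated 1 h at 27 °C, absorbance read at 400 nm. Full 8-point IC50 curves run in triplicate.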
# Hormone-sensitive lipase [2] = molecular target: T1, Hormone-sensitive lipase; test: Inhibitory activity against Human Hormone-sensitive lipase (HSL) expressed in the baculovirus was determined by HSL [14 C] cholesteryl oleate assay
# Procedure, shortened: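 Recombinant human HSL from Sf9/baculovirus expression, Ni-NTA purified. Substrate was a [14C]cholesteryl oleate emulsion. IC50 derived from 8-point concentration curves run in triplicate.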
compound,measurement,setting,value
COC(=O)C1CC2(COCc3ccccc3)C(=O)N(CCCCc3ccccc3)CC(=O)N2C1c1ccco1 (configuration not stated),IC50,Hormone-sensitive lipase [1],210 nM
same,IC50,Hormone-sensitive lipase [2],260 nM
